pEC50, pIC50: −log10 of the molar value. Calls of active or inactive are those of the source. The rule behind the calls is not given here. Where a SMILES comes first, the peptide text is derived from it. The star is where a group is joined. Cbz = O=C(OCc1ccccc1)*; CH2F = FC*
How the values were obtained:
[1] = system: Jurkat; test: Induction of apoptosis in human Jurkat cells assessed as hypodyploid cells at 50 nM after 48 hrs by annexin-V FITC/7-ADD staining-based flow cytometric analysis in presence of 50 uM Z-VAD-fmk pan-caspase inhibitor; type: functional
[2] = system: A549; test: Inhibition of microtubule polymerization in human A549 cells assessed as total disruption of interphase microtubule network at 5 uM after 8 hrs by immunofluorescence microscopy; type: cell-based
Procedure, shortened: (§1)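 A549 cells incubated 8 h with compound at 0.1, 0.5, 1 and 5 μM; DMSO vehicle as negative control. Microtubules labelled by indirect immunofluorescence and examined by fluorescence microscopy. Value is the concentration giving total interphase microtubule disassembly, from three independent experiments.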

[3] = system: Paracentrotus lividus; test: Antimitotic activity against Paracentrotus lividus embryo assessed as embryo spinning treated 10 to 25 mins post fertilization followed by 45 to 60 mins before the first mitotic cycle completion by sea urchin embryo assay; type: functional
[4] = system: Paracentrotus lividus; test: Antimitotic activity against Paracentrotus lividus embryo assessed as cleavage arrest treated 10 to 25 mins post fertilization followed by 45 to 60 mins before the first mitotic cycle completion by sea urchin embryo assay; type: functional
[5] = system: A549; test: Inhibition of microtubule polymerization in human A549 cells assessed as total disruption of interphase microtubule network at 1 uM after 8 hrs by immunofluorescence microscopy; type: cell-based; procedure, shortened: as §1
[6] = system: Paracentrotus lividus; test: Antimitotic activity against Paracentrotus lividus embryo assessed as cleavage alteration treated 10 to 25 mins post fertilization followed by 45 to 60 mins before the first mitotic cycle completion by sea urchin embryo assay; type: functional
[7] = system: A549; test: Cytotoxicity against human A549 cells assessed as cell viability after 24 hrs by MTT assay; type: functional, cell-based; settings: A549, 24 h
Procedure, shortened: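 A549 human lung carcinoma cells; growth inhibition measured by MTT assay. IC50 derived from dose-response curves, mean ± SD of three independent experiments.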

[8] = system: A549; test: Inhibition of microtubule polymerization in human A549 cells assessed as total disruption of interphase microtubule network at 0.1 uM after 8 hrs by immunofluorescence microscopy; type: cell-based; procedure, shortened: as §1
[9] = system: Paracentrotus lividus; test: Antimitotic activity against Paracentrotus lividus embryo assessed as formation of tuberculate egg at 100 nM after 6 hrs post fertilization by microscopic analysis; type: functional, organism-based
[10] = system: A549; test: Inhibition of microtubule polymerization in human A549 cells assessed as total disruption of interphase microtubule network at 0.5 uM after 8 hrs by immunofluorescence microscopy; type: cell-based; procedure, shortened: as §1
[11] = system: Paracentrotus lividus; test: Antimitotic activity against Paracentrotus lividus embryo assessed as cleavage alteration at 10 nM after 6 hrs post fertilization by microscopic analysis; type: functional, organism-based
[12] = system: Paracentrotus lividus; test: Toxicity against Paracentrotus lividus embryo post hatching; type: organism-based; settings: in vivo
[13] = system: Paracentrotus lividus; test: Toxicity against Paracentrotus lividus embryo at 40 to 68 uM after 2.5 hrs; type: organism-based; settings: in vivo
Procedure, shortened: (§2)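 P. lividus hatched blastulae exposed to compound; larval (pluteus) malformations, gastrulation and morphogenesis abnormalities, and developmental abnormalities/embryo death scored microscopically, the latter after 2.5 h of treatment.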

[14] = system: Paracentrotus lividus; test: Antimitotic activity against Paracentrotus lividus embryo assessed as larval malformation at 4 to 5 uM post hatching by microscopic analysis; type: functional, organism-based; procedure, shortened: as §2
[15] = system: Paracentrotus lividus; test: Induction of apoptosis in Paracentrotus lividus embryo assessed as developmental abnormalities at 40 to 68 uM after 2.5 hrs; type: functional, organism-based; procedure, shortened: as §2
[16] = system: Paracentrotus lividus; test: Antimitotic activity against Paracentrotus lividus embryo assessed as abnormal gastrula formation at 10 to 20 uM by microscopic analysis; type: functional, organism-based; procedure, shortened: as §2
[17] = system: Jurkat; test: Cell cycle arrest in human Jurkat cells assessed as accumulation of cells in G0/G1 phase at 2 uM after 24 hrs by propidium iodide staining-based flow cytometry; type: functional
Procedure, shortened: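 Jurkat cells treated 24 h; DNA content after propidium iodide staining measured by flow cytometry for cell cycle distribution.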

[18] = system: Jurkat; test: Induction of apoptosis in human Jurkat cells assessed as reduction in procaspase-8 levels at 2 uM after 24 hrs by Western blotting; type: functional, cell-based
Procedure, shortened: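 Jurkat cells treated 24 h; total lysates prepared in SDS–Laemmli sample buffer and immunoblotted with anti-procaspase-8 monoclonal antibody; β-actin as loading control.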

[19] = system: A549; test: Inhibition of microtubule polymerization in human A549 cells assessed as total disruption of interphase microtubule network at > 5 uM after 8 hrs by immunofluorescence microscopy; type: cell-based
[20] = system: P388; test: Cytotoxicity against mouse P388 cells assessed as cell viability after 48 hrs by trypan blue exclusion assay; type: functional, cell-based; settings: P388, 48 h
[21] = system: A549; test: Cell cycle arrest in human A549 cells at 50 uM after 24 hrs using propidium iodide staining by flow cytometry; type: functional, cell-based
[22] = system: Jurkat; test: Induction of apoptosis in human Jurkat cells assessed as procaspase-2 cleavage at 50 nM after 24 hrs by Western blotting; type: functional, cell-based
Procedure, shortened: (§3)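 Jurkat cells treated at 50 nM for 24 or 48 h; untreated control, etoposide 2 μM 24 h as comparator. Total lysates prepared in SDS-Laemmli buffer and immunoblotted with monoclonal anti-caspase-9, anti-caspase-2 and anti-procaspase-8 antibodies. β-Actin served as loading control.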

[23] = system: Jurkat; test: Induction of apoptosis in human Jurkat cells assessed as reduction in procaspase-8 levels at 50 nM after 48 hrs by Western blotting; type: functional, cell-based; procedure, shortened: as §3
[24] = system: Jurkat; test: Cell cycle arrest in human Jurkat cells assessed as accumulation of cells in G2/M phase at 25 nM after 24 hrs by propidium iodide staining-based flow cytometry; type: functional
Procedure, shortened: (§4)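 Jurkat cells treated for 24 h, then stained with propidium iodide. DNA content analysed by flow cytometry for cell-cycle distribution.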

[25] = system: Jurkat; test: Induction of apoptosis in human Jurkat cells assessed as PARP cleavage at 50 nM after 48 hrs by annexin-V FITC/7-ADD staining-based flow cytometric analysis (reference value: 6.5%); type: functional
[26] = system: Jurkat; test: Induction of apoptosis in human Jurkat cells assessed as procaspase-2 cleavage at 50 nM after 48 hrs by Western blotting; type: functional, cell-based; procedure, shortened: as §3
[27] = system: Jurkat; test: Induction of apoptosis in human Jurkat cells assessed as procaspase-9 cleavage at 50 nM after 24 hrs by Western blotting; type: functional, cell-based; procedure, shortened: as §3
[28] = system: Jurkat; test: Induction of apoptosis in human Jurkat cells assessed as cells with active form of caspase-3 at 50 nM after 48 hrs by annexin-V FITC/7-ADD staining-based flow cytometric analysis (reference value: 7.1%); type: functional
[29] = system: Jurkat; test: Induction of apoptosis in human Jurkat cells assessed as hypodyploid cells at 50 nM after 48 hrs by annexin-V FITC/7-ADD staining-based flow cytometric analysis (reference value: 12.2%); type: functional
[30] = system: Jurkat; test: Induction of apoptosis in human Jurkat cells assessed as procaspase-9 cleavage at 50 nM after 48 hrs by Western blotting; type: functional, cell-based; procedure, shortened: as §3
[31] = system: A549; test: Cell cycle arrest in human A549 cells assessed as accumulation of cells in G2/M phase after 24 hrs by propidium iodide staining-based flow cytometry; type: functional; settings: A549, 24 h
[32] = system: Jurkat; test: Cytotoxicity against human Jurkat cells assessed as cell viability after 48 hrs by trypan blue exclusion assay; type: functional, cell-based
Procedure, shortened: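 Jurkat T-leukemia cells; proliferation inhibition measured by trypan blue assay, giving IC50.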

[33] = system: Jurkat; test: Cell cycle arrest in human Jurkat cells assessed as accumulation of cells in G2/M phase at 20 nM after 24 hrs by propidium iodide staining-based flow cytometry; type: functional; procedure, shortened: as §4

SMILES	inhibition [2]	EC [3] [nM]	EC [4] [nM]	inhibition [5]	EC [6] [nM]	pIC50 [7]	inhibition [8]	inhibition [10]	other results
COC(=O)C[C@H](NC(=O)[C@H](C)NC(=O)[C@@H](NC(=O)OCc1ccccc1)C(C)C)C(=O)CF (Cbz-Val-Ala-Asp(OMe)-CH2F)	–	–	–	–	–	–	–	–	Activity [1]: 28.4%
COc1cc(C2C3=C(COC3=O)Nc3cc4c(cc32)OCO4)cc2c1OCO2 (racemic)	Active	50	50	Active	5	7.26	Active	Active	Activity [9]: Active; Activity [11]: Active
COc1cc(C2C3=C(COC3=O)Nc3cc4c(cc32)CCCC4)cc(OC)c1OC (stereo not drawn)	Active	100	200	Active	50	7.25	Active	Active	Activity [12]: Toxic
COc1cc([C@@H]2c3cc4c(cc3[C@@H](O[C@@H]3O[C@@H]5CO[C@@H](C)O[C@H]5[C@H](O)[C@H]3O)[C@H]3COC(=O)[C@H]23)OCO4)cc(OC)c1O [ETOPOSIDE]	–	>68000	>68000	–	2000	–	–	–	Activity [13]: Toxic; Activity [14]: Active; Activity [15]: Active; Activity [16]: Active; Activity [17]: Active; Activity [18]: Active
COc1cc(-c2c3c(nc4cc5c(cc24)OCO5)COC3=O)cc(OC)c1OC	–	>4000	>4000	–	>4000	4.92	–	–	inhibition [19]: Active; pIC50 [20]: < 3.60; Activity [21]: inactive
COc1cc([C@@H]2c3cc4c(cc3[C@H](O)[C@H]3COC(=O)[C@H]23)OCO4)cc(OC)c1OC [PODOFILOX]	Active	500	50	Active	20	8.13	Active	Active	Activity [22]: Active; Activity [23]: inactive; Activity [24]: Active; Activity [25]: 40.7%; Activity [26]: Active; Activity [27]: Active; Activity [28]: 28%; Activity [29]: 55.6%; Activity [30]: Active; pEC50 [31]: 7.78; pIC50 [32]: 7.60
COc1ccc2c(c1)NC1=C(C(=O)OC1)C2c1cc(OC)c2c(c1)OCO2 (stereo not drawn)	Active	50	5	Active	0.5	7.82	Active	Active	Activity [22]: Active; Activity [23]: inactive; Activity [25]: 38.3%; Activity [26]: Active; Activity [27]: Active; Activity [28]: 27.8%; Activity [33]: Active; Activity [29]: 54.9%; Activity [30]: Active; pIC50 [32]: 7.76

— ChEMBL document CHEMBL1914380, “Polyalkoxybenzenes from plants. 5. Parsley seed extract in synthesis of azapodophyllotoxins featuring strong tubulin destabilizing activity in the sea urchin embryo and cell culture assays” (J Med Chem, 2011)
